Test [1] in a line: inhibitors of TNFa-induced NFkB p65 translocation, primary screen, imaging, HUVEC, MLSMR starter and 10KST1 sets (AID 438;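 active means inhibition above 20% together with a positive visual image hit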;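 further: compound added about 3h40 before a 20 min TNFalpha stimulation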;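 on inhibition: signal is the nuclear over cytoplasmic p65 intensity ratio per well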). The conditions noted are these: HUVEC TNFa-induced p65 nuclear translocation; cell count: measured here: nuclei count (cytotoxicity indicator), at 2.08 µM; inhibition: at 2 µM, stronger effect = higher value, 0% TNFa-plus-vehicle, 100% no-TNFa wells.
A short description of test [2]: reduction of polyQ htt aggregates in cells – imaging, exon1htt(103Q)mCFP cells, high-content imaging, primary screen (AID 483;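 active means visual image review flags a hit and inhibition of aggregation exceeds 20%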;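 further: compound exposure lasted 3 days before fixation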;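 on nuclei count: percent of the per-plate median nuclei count of sample wells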). The following applies: exon1htt(103Q)mCFP cell line, aggregate imaging, at 2 µM; inhibition of aggregation: stronger effect = higher value; nuclei count: measured here: cell count, toxicity.
Test [3] can be described thus: endothelial E-selectin expression blockers – imaging, HUVEC, immunofluorescence, MLSMR starter and 10KST1 sets, primary screen (AID 487).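 On inhibition: signal is fraction of cell area covered by stained E-selectin grains.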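 On nuclei count: 100% = median nuclei count of all wells on the same plate.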 The following applies: HUVEC TNFalpha-induced E-selectin immunofluorescence imaging, at 2 µM; inhibition: stronger effect = higher value; nuclei count: measured here: cell number, toxicity.
For test [4], the target named is Voltage-gated potassium channel subunit beta-2 (Rattus norvegicus) (UniProt P62483). The test is described as follows: inhibitors of rat Kvbeta2 reductase activity – biochemical, NADPH fluorescence, primary screen (AID 622;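 active means fluorescence slope higher than the sample average by over 3 SD, cut at about -0.22 in these data, passing the limit was not always enough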;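 further: slope of raw intensity against log time taken from 70 to 1610 s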). The following applies: recombinant KvBeta, 4-cyanobenzaldehyde reduction, at 10 µM, stronger effect = higher value.
Test [5] shares this target. Description: enhancers of rat Kvbeta2 NADPH turnover – biochemical, NADPH fluorescence, primary screen (AID 623;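 active means NADPH fluorescence slope more negative than the mean of all samples by about 3 SD, 99.7% confidence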;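 further: fluorescence intensity change per second fitted from 20 to 320 s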). The following applies: Recombinant KvBeta, NADPH fluorescence decrease slope, 10 min; at 10 µM; stronger effect = lower value.
In test [6] the target is Alpha-2C adrenergic receptor (Homo sapiens) (UniProt P18825). The test is described as follows: compounds altering alpha2C-coupled GIRK flux – cell-based, HEK293 alpha2C/GIRK1/2, thallium flux, primary screen (AID 624;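 active means fluorescence slope after compound addition differing from the mean of all screened samples at 99.7% confidence, in either direction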;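 further: slope of fluorescence ratio to pre-addition baseline per second over 15 to 24 s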). The conditions noted are these: thallium flux BTC fluorescence, at 10 µM, actives lie on both sides.
Test [7] in a line: inhibitors of larval lipid processing in zebrafish, primary screen, whole organism, PED6 fluorescence, gall bladder and intestine (AID 686;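 active means a full or partial loss of lipid-probe fluorescence in the fish gall bladder, intestine or both, judged by eye; inactive means no fluorescence loss, or compound toxic to the fish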;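 further: larvae 5 to 7 days old with five fish per well; signal comes from phospholipase A2 cleavage of quenched PED6 carried via bile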). The following applies: Zebrafish larvae PED6 lipid processing, fluorescence scoring; screened at 20 µM (by protocol). In a few lines:
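Incubation: overnight exposure of larvae to compound plus PED6 / Test system: live zebrafish larvae aged 5-7 days, whole organism / Amount: 5 larvae per well / Read-out basis: visual per-well fluorescence inhibition score / Signal: visual fluorescence microscopy scoring of gall bladder, gut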

The nature of test [8]: blockers of RIG-like receptor reporter activation – cell-based, Sendai virus stimulus, luciferase, 10K MLSCN set, TLR/RLR signaling modifier project, primary screen (AID 602276;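 active means inhibition at or above 50% at 10 µM; inactive means inhibition below 50%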;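 further: firefly luciferase from ISG56 promoter only with Renilla not read in this screen; 0% = Sendai virus plus DMSO and 100% = medium plus DMSO without virus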). The conditions noted are these: HEK293 RL24 IRF3 luciferase reporter, at 10 µM, stronger effect = higher value.
Test [9] can be described thus: TLR3 IRF3 reporter activation blockers – cell-based, poly I:C stimulus, luciferase, 10K MLSCN set, primary screen (AID 602277;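 active means inhibition of the reporter signal at or above 50%; inactive means inhibition below 50%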). The conditions noted are these: HEK293-TLR3 RL24 IRF3 luciferase reporter, at 10 µM, stronger effect = higher value.

From PubChem BioAssay come the findings set out here.

The structures appear in SMILES notation. Active and inactive are the calls of the source.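 How the source made its calls, unless noted: active means visually confirmed hit in the image check and inhibition above 20%; inconclusive means visually confirmed hit but inhibition not above 20%; inactive means no visual hit in the image check.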

Alpha-2C adrenergic receptor (Homo sapiens), sequence (P18825 whole entry, looked up): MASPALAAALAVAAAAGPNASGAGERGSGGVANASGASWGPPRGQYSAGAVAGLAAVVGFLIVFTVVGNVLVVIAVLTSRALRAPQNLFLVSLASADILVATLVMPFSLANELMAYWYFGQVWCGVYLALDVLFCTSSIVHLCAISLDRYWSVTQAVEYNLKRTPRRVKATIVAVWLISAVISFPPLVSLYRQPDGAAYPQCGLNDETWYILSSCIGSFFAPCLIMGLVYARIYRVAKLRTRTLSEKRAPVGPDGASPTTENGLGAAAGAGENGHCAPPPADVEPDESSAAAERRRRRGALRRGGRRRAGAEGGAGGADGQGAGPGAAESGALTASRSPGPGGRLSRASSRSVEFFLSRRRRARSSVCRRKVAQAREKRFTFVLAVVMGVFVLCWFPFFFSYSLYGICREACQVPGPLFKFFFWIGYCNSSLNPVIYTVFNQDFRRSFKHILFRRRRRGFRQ
Voltage-gated potassium channel subunit beta-2 (Rattus norvegicus), sequence (P62483 whole entry, looked up): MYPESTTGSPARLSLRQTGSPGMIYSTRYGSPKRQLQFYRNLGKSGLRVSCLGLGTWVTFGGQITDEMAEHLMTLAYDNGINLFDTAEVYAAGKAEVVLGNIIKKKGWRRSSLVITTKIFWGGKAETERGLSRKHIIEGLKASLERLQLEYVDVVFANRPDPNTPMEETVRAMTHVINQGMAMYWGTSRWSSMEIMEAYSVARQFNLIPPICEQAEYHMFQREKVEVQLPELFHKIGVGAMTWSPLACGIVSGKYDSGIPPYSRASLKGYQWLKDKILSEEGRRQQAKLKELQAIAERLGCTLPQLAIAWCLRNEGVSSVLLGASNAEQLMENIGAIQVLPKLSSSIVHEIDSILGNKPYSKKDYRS

`Cc1ccc(CN2CCN(C(=O)C3CCC3)CC2)cc1`: in [1], the cell count worked out at 361. The inhibition in test [1] was 3.3% (inactive); in test [3], -20.6% (inactive); in [8], 15.1% (inactive); in test [9] it was 6.88% (inactive). Besides, in test [2], the inhibition of aggregation was 23.3% (inactive). The figures for the nuclei count in test [2] and in test [3] were 94.3% and 104%, respectively. In addition, in [4], the fluorescence slope was -0.447 (inactive). Further, the NADPH fluorescence slope in [5] is -2.3e-05 (inactive). For the same compound, the slope in test [6] was 0.00503 (inactive). In addition, in [7], the outcome is “inactive; toxic”.
In the case of `CN1CCN(c2ccc(Cl)cc2NC(=O)c2cccc(S(=O)(=O)N(C)C)c2)CC1`, the cell count in [1] amounted to 378. The inhibition was 0.5% (inactive) in [1], 14.4% (inactive) in test [3], 6.8% (inactive) in test [8] and 12.4% (inactive) in test [9]. For the same compound, in [2], the inhibition of aggregation was -6.9% (inactive). The results for the nuclei count in test [2] and in [3] were 133% and 88.8%, respectively. The fluorescence slope in test [4] was -0.373 (inactive). Also, in test [5], the NADPH fluorescence slope was -2e-05 (inactive). In test [6], the slope is 0.00491 (inactive). Besides, in test [7], the outcome was inactive.
As for `COC(=O)C1=C(C)N(Cc2ccco2)C(=O)C1`, the cell count in test [1] was found to be 302. For the same compound, the inhibition is 0.7% (inactive) in [1], -12.5% (inactive) in test [3], 8.55% (inactive) in test [8] and 8.79% (inactive) in [9]. The inhibition of aggregation in test [2] was 26.2% (inactive). Also, the nuclei count in test [2] is 99.6%; in [3], 101%. The fluorescence slope in test [4] was -0.42 (inactive). The NADPH fluorescence slope in [5] was -3.5e-05 (inactive). Also, the slope in test [6] is 0.00527 (inactive). In addition, the compound was called inactive in test [7].
For `C#CCOC(=O)C1C2C=CC(C2)C1C(=O)O` (configuration not stated), in test [1], the cell count came to 394. For the same compound, the inhibition in [1] is 9.9% (inactive); in test [3], -317% (inactive); in test [8] it was 4.82% (inactive); in test [9] it was 0.62% (inactive). Moreover, in test [2], the inhibition of aggregation is 7.3% (inactive). Further, the nuclei count in test [2] turned out to be 87.7%; in test [3], 115%. The fluorescence slope in test [4] was -0.341 (inactive). In addition, the NADPH fluorescence slope in test [5] is -6.5e-05 (inactive). For the same compound, the slope in [6] was 0.00609 (inactive). In [7], the call was inactive.
As for `COCC(=O)n1nc(NCc2ccc(OC)cc2)nc1NCc1ccc(OC)cc1`, in test [1], the cell count worked out at 614. Further, the inhibition in test [1] was 2% (inactive); in [3], -25.2% (inactive); in test [8], 10.6% (inactive); in test [9], 8.87% (inactive). In test [2], the inhibition of aggregation was -19.7% (inactive). Besides, the nuclei count came out at 101% in [2] and 96.2% in test [3]. Moreover, the fluorescence slope in test [4] is -0.377 (inactive). In test [5], the NADPH fluorescence slope is -6e-05 (inactive). For the same compound, in test [6], the slope is 0.00518 (inactive). For the same compound, the compound was classed as inactive in test [7].
Consider `Cc1ccc(OCC2Cn3c(nc4c3c(=O)n(C)c(=O)n4C)O2)cc1` (configuration not stated), for which the cell count in test [1] worked out at 423. The inhibition was 1.8% (inactive) in [1], -13.1% (inactive) in test [3], 17.1% (inactive) in test [8] and 11.7% (inactive) in [9]. For the same compound, the inhibition of aggregation in test [2] is 22.4% (inactive). For the same compound, the nuclei count was determined as 104% in test [2] and 120% in test [3]. Also, the fluorescence slope in [4] was -0.406 (inactive). For the same compound, the NADPH fluorescence slope in [5] is -2.7e-05 (inactive). Further, in test [6], the slope was 0.00486 (inactive). Also, in [7], the compound was classed as inactive.
With `CCOCCCN(Cc1cc2cc(C)cc(C)c2[nH]c1=O)C(=O)N(CC)CC`, the cell count in test [1] was 320. Moreover, the inhibition is 4.5% (inactive) in test [1], -15.3% (inactive) in test [3], -10.7% (inactive) in test [8] and -6.77% (inactive) in test [9]. The inhibition of aggregation in [2] was 2.5% (inactive). Moreover, the figures for the nuclei count in [2] and in [3] were 92.2% and 106%, respectively. The fluorescence slope in test [4] is -0.423 (inactive). In addition, the NADPH fluorescence slope in test [5] is -3.6e-05 (inactive). Also, in test [6], the slope was 0.00543 (inactive). For the same compound, the result in [7] was inactive.
`CN(c1ccccc1C(=O)NCC1CCCO1)S(C)(=O)=O` (configuration not stated): in test [1], the cell count was 314. Besides, the inhibition is 3.8% (inactive) in test [1], -12.5% (inactive) in test [3], 15.7% (inactive) in test [8] and 14.6% (inactive) in test [9]. For the same compound, in [2], the inhibition of aggregation was 4.6% (inactive). In addition, the figures for the nuclei count in test [2] and in [3] were 94.8% and 93.8%, respectively. Further, the fluorescence slope in [4] is -0.444 (inactive). The NADPH fluorescence slope in [5] is -3.7e-05 (inactive). Moreover, the slope in [6] is 0.00536 (inactive). In addition, in [7], the call was inactive.
As for `COCCCn1c(=N)c(C(=O)NCC2CCCO2)cc2c(=O)n3cccc(C)c3nc21` (configuration not stated), in test [1], the cell count is 587. Also, the inhibition in [1] is -8.8% (inactive); in test [3], 28.1% (inactive); in [8] it was 11.6% (inactive); in test [9], 21% (inactive). For the same compound, the inhibition of aggregation in test [2] is -3.1% (inactive). In addition, the nuclei count in [2] amounted to 78.6%; in [3], 67.6%. In addition, in test [4], the fluorescence slope was -0.0296 (active). The NADPH fluorescence slope in test [5] was -1.3e-05 (inactive). The slope in test [6] was 0.00471 (inactive). In addition, the result in test [7] was inactive.
For the compound `Cc1ccc2nc(/C(C#N)=N/O)[nH]c2c1`, in [1], the cell count is 627. Further, the inhibition was -1.7% (inactive) in test [1], -34.1% (inactive) in test [3], 6.84% (inactive) in test [8] and 6.68% (inactive) in [9]. In test [2], the inhibition of aggregation was -7.3% (inactive). The figures for the nuclei count in test [2] and in test [3] were 112% and 119%, respectively. For the same compound, the fluorescence slope in [4] is -0.376 (inactive). Besides, in [5], the NADPH fluorescence slope is -8.1e-05 (inactive). In addition, in test [6], the slope was 0.00426 (inactive). Further, the result in test [7] was inactive.
Regarding `CC(C)C(CO)NC(=O)CC(=O)NC(CO)C(C)C` (configuration not stated), the cell count in test [1] was found to be 627. Also, the inhibition is -5.6% (inactive) in test [1], 48.7% (inactive) in [3], 9.94% (inactive) in [8] and 12.2% (inactive) in [9]. In test [2], the inhibition of aggregation is 4.9% (inactive). Also, the figures for the nuclei count in test [2] and in test [3] were 82.3% and 35.5%, respectively. In addition, the fluorescence slope in [4] was -0.392 (inactive). In addition, the NADPH fluorescence slope in test [5] is -5.1e-05 (inactive). Besides, the slope in test [6] is 0.00488 (inactive). Moreover, in test [7], the call was inactive.
